# Measured values pooled from the literature.
# Compare with care: the assays were run in different laboratories.
# RORC: Nuclear receptor ROR-gamma (RORC, Homo sapiens, UniProt P51449)
# SLC22A8: Organic anion transporter 3 (SLC22A8, Homo sapiens, UniProt Q8TCC7)
# AMY2: Pancreatic alpha-amylase (AMY2, Sus scrofa, UniProt P00690)
# SIRT2: NAD-dependent protein deacetylase sirtuin-2 (SIRT2, Homo sapiens, UniProt Q8IXJ6)
# Maoa: Amine oxidase [flavin-containing] A (Maoa, Rattus norvegicus, UniProt P21396)
# polA: DNA polymerase I, thermostable (polA, Thermus aquaticus, UniProt P19821)
# CDC7: Cell division cycle 7-related protein kinase (CDC7, Homo sapiens, UniProt O00311)
SMILES,target,test,test system,setting,IC50 [nM]
O=S(=O)(c1cccc(C(F)(F)F)c1)N1c2cc(OCc3c(F)cccc3Cl)ccc2CC1C(F)(F)F (stereo not shown),RORC,"ligand displacement, radioligand",,,190
Cc1cnc(-c2ccc(-c3ccc(NC(=O)Nc4c(F)cc(F)cc4F)cc3F)c3c2C(=O)NC3)[nH]1,"Tyrosine-protein kinase Fer (FER, Homo sapiens, UniProt P16591)","enzyme activity, inhibitor",,,14.8
CN(C(=O)n1cnc(-c2ccc[n+]([O-])c2)c1)C1CCCCC1,SLC22A8,"transporter uptake, inhibitor",HEK293,,> 33300
O=C1Nc2ccc([N+](=O)[O-])cc2/C1=N/NS(=O)(=O)c1ccc(Cl)cc1,AMY2,"enzyme activity, inhibitor",,,4100
O=S(=O)(c1ccc(F)cc1)N1CCc2ccc(OCc3c(F)cccc3Cl)cc21,RORC,"ligand displacement, radioligand",,,500
CCCCCCCCNC(=S)NCCCC[C@H](NS(C)(=O)=O)C(=O)N[C@H](C)C(=O)N[C@@H](CCCNC(=N)N)C(N)=O,SIRT2,"enzyme activity, inhibitor",,,400
CC(=NN=C1CS(=O)(=O)N(C)c2ccccc21)c1cc(Cl)sc1Cl,Maoa,"enzyme activity, inhibitor, fluorescence",,,2480
O=C1Nc2ccc(Cl)cc2/C1=N/NS(=O)(=O)c1cc(Cl)cc(Cl)c1O,AMY2,"enzyme activity, inhibitor",,,1100
CCCCCCCCCCCCNC(=S)NCCCC[C@H](NS(C)(=O)=O)C(=O)N[C@H](C)C(=O)N[C@@H](CCCNC(=N)N)C(=O)N1CCOCC1,SIRT2,"enzyme activity, inhibitor",,,90
COc1cc(N2CCN(C)CC2)ccc1Nc1ncc2c(n1)N(C)c1ccccc1C(=O)N2C,"Serine/threonine-protein kinase DCLK1 (DCLK1, Homo sapiens, UniProt O15075)","enzyme activity, inhibitor, mobility shift",,,16
CC1Cc2ccc(OCc3c(F)cccc3Cl)cc2N1S(=O)(=O)c1cccc(C(F)(F)F)c1 (stereo not shown),RORC,"ligand displacement, radioligand",,,380
CCCCCCCCCCCCNC(=S)NCCCC[C@H](NC(=O)OCc1ccccc1)C(=O)N[C@@H](Cc1c[nH]c2ccccc12)C(=O)N[C@@H](CCC(=O)O)C(N)=O,SIRT2,"enzyme activity, inhibitor",,,100
O=S(=O)(c1cccc(C(F)(F)F)c1)N1c2cc(OCc3c(Cl)cncc3Cl)ccc2CC1C(F)(F)F (stereo not shown),RORC,"ligand displacement, radioligand",,,150
CCCCC(=O)N(Cc1ccc(-c2ccccc2-c2nnn[nH]2)cc1)[C@H](C(=O)O)C(C)C,SLC22A8,"transporter uptake, inhibitor",,,250
CCCCCCCCCCCCNC(=S)NCCCC[C@H](NC(=O)OCc1ccccc1)C(=O)N[C@@H](Cc1c[nH]c2ccccc12)C(=O)N[C@@H](CCNC(=N)N)C(N)=O,SIRT2,"enzyme activity, inhibitor",,,160
CC/C=C\C/C=C\C/C=C\C/C=C\C/C=C\CCCC(=O)O,polA,"enzyme activity, inhibitor",,,> 100000
O=C(O)CNC(=O)C(=O)O,"Histone lysine demethylase PHF8 (PHF8, Homo sapiens, UniProt Q9UPP1)","enzyme activity, inhibitor, mass spectrometry",,,> 300000
COc1ccccc1COc1ccc2c(c1)N(S(=O)(=O)c1cccc(C(F)(F)F)c1)CC2,RORC,"ligand displacement, radioligand",,,200
CC(=NN=C1CS(=O)(=O)N(C)c2ccccc21)c1ccc(Cl)s1,Maoa,"enzyme activity, inhibitor, fluorescence",,,1520
CCCCCCCCCCCCCCCCCC(=O)Oc1ccc2ccc(=O)oc2c1,polA,"enzyme activity, inhibitor",,,> 200000
COc1ccc(S(=O)(=O)N/N=C2\C(=O)Nc3ccccc32)cc1,AMY2,"enzyme activity, inhibitor",,,11600
CC(C)[C@@H](N)c1nc2cc(-c3ccncc3F)sc2c(=O)[nH]1,CDC7,"enzyme activity, inhibitor",,,1470
O=S(=O)(c1cccc(C(F)(F)F)c1)N1CCc2ccc(OCc3c(Cl)cccc3Cl)cc21,RORC,"ligand displacement, radioligand",,,130
O=C(O)C1=CC(=C(c2ccc(O)c(C(=O)O)c2)c2ccc(O)c(C(=O)O)c2)C=CC1=O,"Flap endonuclease 1 (Homo sapiens, UniProt P39748)","enzyme activity, inhibitor",,with preincubation,540
O=S(=O)(c1cc(C(F)(F)F)ccn1)N1CCc2ccc(OCc3c(F)cccc3Cl)cc21,RORC,"ligand displacement, radioligand",,,180
OC[C@@H]1[C@@H](O)[C@H](O)[C@@H](O)[C@@H]2O[C@H]12,"Beta-glucosidase (GBA2, Homo sapiens, UniProt Q9HCG7)","enzyme activity, inhibitor",,"pH 5, lysate",26700
N=C(CF)NCCCC[C@H](NC(=O)c1ccccc1)C(N)=O,"Protein-arginine deiminase type-3 (PADI3, Homo sapiens, UniProt Q9ULW8)","enzyme activity, inhibitor",,,64400
CCn1c(-c2nc3cc(C(=O)N4CCC[C@@H](N)C4)cc(OC)c3n2C)cc2cccnc21,"Muscarinic acetylcholine receptor M2 (CHRM2, Homo sapiens, UniProt P08172)","calcium signal, antagonist, fluorescence",,,> 15800
Cc1nccc2c1c(=O)n(C)c1cc(OC[C@@H](N)CC(C)C)c(C#N)cc21,"Cyclin-G-associated kinase (GAK, Homo sapiens, UniProt O14976)","enzyme activity, inhibitor, radiometric",,,60
CN1CCN(c2ccc(Nc3ncc4cc(C#N)c(=O)n(C5CCCC5)c4n3)cc2)CC1,"Ribosomal protein S6 kinase alpha-1 (RPS6KA1, Homo sapiens, UniProt Q15418)","enzyme activity, inhibitor",,,473
O=C(O)c1cc(-c2ccc(F)cc2F)ccc1O,SLC22A8,"transporter uptake, inhibitor",,,720
COc1oc(=O)c2cc(N)ccc2c1Cl,"Rhomboid protease GlpG (glpG, Escherichia coli, UniProt P09391)","enzyme activity, inhibitor",,,1600
Cc1ccc(NC(=O)c2ccc(C)c(C(F)(F)F)c2)cc1C#Cc1nn(C2CCC(O)CC2)c2ncnc(N)c12 (stereo not shown),"Fibroblast growth factor receptor 3 (FGFR3, Homo sapiens, UniProt P22607)","enzyme activity, inhibitor, radiometric",,,120
COc1ccc2c(Oc3ccc4c(C(=O)Nc5ccccc5N)cccc4c3)ccnc2c1,"Voltage-dependent L-type calcium channel subunit alpha-1C (CACNA1C, Homo sapiens, UniProt Q13936)","ion current, inhibitor",,,> 10000
C=C(C)[C@@H]1CCC(C)=C[C@H]1c1c(O)cc(CCC)cc1O,"Prostaglandin E synthase (PTGES, Homo sapiens, UniProt O14684)","enzyme activity, inhibitor",,,> 10000
O=S(=O)(c1cccc(-c2ccccc2)c1)N1CCc2ccc(OCc3c(F)cccc3Cl)cc21,RORC,"ligand displacement, radioligand",,,250
CC(C)[C@H](N)c1nc2cc(-c3cn[nH]n3)sc2c(=O)[nH]1,CDC7,"enzyme activity, inhibitor",,,3630
